Data as given in ChEMBL document CHEMBL4014270, “Aedes aegypti Larvicidal Sesquiterpene Alkaloids from Maytenus oblongata” (J Nat Prod, 2017).

Tests used:
[1] = tested on: Aedes aegypti; assay: Larvicidal activity against Aedes aegypti Paea assessed as mortality after 24 hrs by tube assay; type: functional; conditions: read-out: LD50 (the source's name)
In short: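 Tube assay on late third- or early fourth-instar larvae of the insecticide-susceptible Paea strain, kept at 28 ± 2 °C and 80 ± 20% RH. Compound in ethanol was added at five concentrations from 1 to 10 μg/mL, 10 tubes of 5 larvae each, in distilled water, with ethanol controls.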

[2] = tested on: MRC5; assay: Cytotoxicity against human MRC5 cells assessed as mortality at 10 ug/ml relative to control; type: cell-based
In short: (§1)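 MRC5 cells (normal lung tissue from a fetus), exposed to the test material at 1 or 10 μg/mL, with mortality scored against control. The method follows a previously published cytotoxicity procedure, with docetaxel as positive control.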

[3] = tested on: MRC5; assay: Cytotoxicity against human MRC5 cells assessed as mortality at 1 ug/ml relative to control; type: cell-based; in short: as §1
[4] = tested on: Aedes aegypti; assay: Larvicidal activity against Aedes aegypti Paea assessed as mortality at 50 ug/ml after 24 hrs by tube assay relative to control; type: functional
[5] = tested on: Aedes aegypti; assay: Larvicidal activity against Aedes aegypti Cayenne assessed as mortality at 50 ug/ml after 24 hrs by tube assay relative to control; type: functional

CC(=O)OC[C@]12[C@H](OC(C)=O)[C@H](OC(=O)c3ccccc3)[C@H]3OC(=O)C(C)(O)CCc4ccncc4C(=O)OC[C@@]4(C)O[C@@]1([C@H]3C)[C@@H](OC(C)=O)[C@@H]4[C@@H](OC(C)=O)[C@@H]2OC(C)=O (stereo partly drawn)
LC50 [1]: > 10 µM
mortality [2]: 17%
mortality [3]: 15%

CC1(C)[C@H](C(=O)O[C@H](C#N)c2cccc(Oc3ccccc3)c2)[C@@H]1C=C(Br)Br [DELTAMETHRIN]
mortality at 50 µg/mL [4]: 100%
mortality at 50 µg/mL [5]: 26%

CC(=O)OC[C@]12[C@H](OC(C)=O)[C@H](OC(C)=O)[C@H]3OC(=O)C(C)(O)CCc4ncccc4C(=O)OC[C@@]4(C)O[C@@]1([C@H]3C)[C@@H](OC(C)=O)[C@@H]4C(=O)[C@@H]2OC(C)=O (stereo partly drawn)
LC50 [1]: > 10 µM
mortality [2]: 38%
mortality [3]: 24%

CC(=O)O[C@@]12CO[C@@H]1C[C@H](O)[C@@]1(C)C(=O)[C@H](O)C3=C(C)[C@@H](OC(=O)[C@H](O)[C@@H](NC(=O)OC(C)(C)C)c4ccccc4)C[C@@](O)([C@@H](OC(=O)c4ccccc4)[C@H]21)C3(C)C [DOCETAXEL ANHYDROUS]
mortality [3]: 0.0005%

CC(=O)OC[C@]12[C@H](OC(=O)c3ccccc3)[C@H](OC(C)=O)[C@H]3OC(=O)C(C)(O)CCc4ncccc4C(=O)OC[C@@]4(C)O[C@@]1([C@H]3C)[C@@H](OC(C)=O)[C@@H]4C(=O)[C@@H]2OC(C)=O (stereo partly drawn)
LC50 [1]: 9.4 µM
mortality [2]: 15%
mortality [3]: 15%

CC(=O)OC[C@]12[C@H](OC(=O)c3ccccc3)[C@H](OC(=O)c3ccccc3)[C@H]3OC(=O)C(C)(O)CCc4ncccc4C(=O)OC[C@@]4(C)O[C@@]1([C@H]3C)[C@@H](OC(C)=O)[C@@H]4C(=O)[C@@H]2OC(C)=O (stereo partly drawn)
LC50 [1]: 2.7 µM
mortality [2]: 21%
mortality [3]: 18%

C[C@H]1C(=O)CC[C@@H]2[C@]1(C)CC[C@H]1[C@@]2(C)C[C@H](O)[C@@]2(C)[C@@H]3CC(C)(C)CC[C@]3(C)[C@@H](O)C[C@]12C
LC50 [1]: > 10 µM
mortality [2]: 48%
mortality [3]: 16%
